# Reference: ChEMBL document CHEMBL4725336, “Anti-cancer potential of (1,2-dihydronaphtho[2,1-b]furan-2-yl)methanone derivatives” (Bioorg Med Chem Lett, 2020)
# Calls of active or inactive are those of the source. No cut-off for these calls is given here.
# Columns and labels:
# MDA-MB-468 [1] = assay: Induction of apoptosis in human MDA-MB-468 cells assessed as decrease in pBad expression at 10 to 30 uM by Western blot analysis; assay type: functional, cell-based; conditions: dose microM 10-30
# Procedure, shortened: (§1)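 MDA-MB-468 cells were treated with 10, 20 and 30 μM. Bcl2, Bax, cleaved caspase-3, p53 and pBad were probed by Western blot, and band expression was quantified.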
# MCF7 [2] = assay: Induction of mitochondrial membrane potential loss in human MCF7 cells at 10 to 30 uM by JC-1 staining based analysis; assay type: functional, cell-based; conditions: dose microM 10-30, TDE = time-dependent effect
# Procedure, shortened: (§2)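 Cells were given 10, 20 and 30 μM and stained with JC-1. Mitochondrial membrane potential change was read as the shift from red to green fluorescence, i.e. the red/green ratio, across concentration and time.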
# WI-38 [3] = assay: Induction of apoptosis in human WI-38 cells at 10 to 30 uM measured after 24 hrs by annexinV-FITC/propidium iodide staining based flow cytometry analysis; assay type: cell-based; conditions: wi-38, 24 h, dose 10-30 µM
# Procedure, shortened: (§3)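 Cells were treated with 0, 10, 20 and 30 μM for 24 h, then stained with Annexin V-FITC/PI. Apoptotic cells were quantified by flow cytometry from dot plots against untreated cells.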
# [4] = Cytotoxicity against human WI-38 cells assessed as inhibition of cell proliferation by MTT assay; assay type: cell-based; conditions: read-out: LD50 (the source's name)
# Procedure, shortened: (§4)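 MTT proliferation assay; cells exposed to compounds across 0-50 μM; LD50 derived from dose-dependent survival. Triple-negative MDA-MB-468, MDA-MB-231 and 4T1, ER+/PR+ MCF-7, and non-cancerous lung fibroblast WI-38 tested.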
# MDA-MB-468 [5] = assay: Induction of ROS generation in human MDA-MB-468 cells assessed as increase in fluorescence intensity after 12 hrs by DCFDA staining based microscopy analysis; assay type: functional, cell-based; conditions: dose microM 10-30, time 12.0 hrs
# Procedure, shortened: (§5)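 Cells were exposed to 0, 10, 20 or 30 μM for 12 h, then stained with DCFDA (100 μM) for 30 min. Green fluorescence was imaged by microscopy and intensity was also read spectrophotometrically. Data are the mean of three experiments ±SD.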
# WI-38 [6] = assay: Induction of apoptosis in human WI-38 cells assessed as increase in cleaved caspase-3 expression at 10 to 30 uM by Western blot analysis; assay type: cell-based; conditions: wi-38, 30 µM, dose 10-30 µM
# [7] = Selectivity index, ratio of LD50 for human WI-38 cells to LD50 for human MDA-MB-231 cells assessed as inhibition of cell proliferation by MTT assay; assay type: toxicity; conditions: WI-38 cells and MDA-MB-231 cells, read-out: Selectivity Index
# MDA-MB-468 [8] = assay: Induction of apoptosis in human MDA-MB-468 cells measured after 24 hrs by annexinV-FITC/propidium iodide staining based flow cytometry analysis; assay type: functional, cell-based; conditions: dose microM 10-30, time 24.0 hrs; procedure, shortened: as §3
# MDA-MB-468 [9] = assay: Induction of apoptosis in human MDA-MB-468 cells assessed as increase in cleaved caspase-3 expression at 10 to 30 uM in presence of pan-caspase inhibitor z-VAD-FMK by Western blot analysis; assay type: functional, cell-based; conditions: dose microM 10-30
# Procedure, shortened: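 MDA-MB-468 cells were exposed to the caspase inhibitor Z-VAD-FMK, then treated with 10, 20 or 30 μM. Cleaved caspase-3 was detected by Western blot and quantified.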
# MCF7 [10] = assay: Antiproliferative activity against human MCF7 cells assessed as inhibition of cell proliferation by MTT assay; assay type: functional; conditions: read-out: LD50 (the source's name); procedure, shortened: as §4
# [11] = Selectivity index, ratio of LD50 for human WI-38 cells to LD50 for mouse 4T1 cells assessed as inhibition of cell proliferation by MTT assay
# Procedure, shortened: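 Selectivity index computed as MTT-derived LD50 in non-cancerous WI-38 lung fibroblasts divided by LD50 in the cancer line (cells exposed to 0-50 μM).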
# [12] = Selectivity index, ratio of LD50 for human WI-38 cells to LD50 for human MDA-MB-468 cells assessed as inhibition of cell proliferation by MTT assay; assay type: toxicity; conditions: WI-38 cells and MDA-MB-468 cells, read-out: Selectivity Index
# Procedure, shortened: (§6)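 MTT proliferation assay on cells treated with 0–50 μM. LD50 was derived for each cell line, and the selectivity index was calculated as WI-38 LD50 divided by cancer-cell LD50.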
# MCF7 [13] = assay: Induction of apoptosis in human MCF7 cells measured after 24 hrs by annexinV-FITC/propidium iodide staining based flow cytometry analysis; assay type: functional, cell-based; conditions: dose microM 10-30, time 24.0 hrs; procedure, shortened: as §3
# MDA-MB-468 [14] = assay: Induction of mitochondrial ROS production in human MDA-MB-468 cells at 10 to 30 uM by MitoSox red dye based spectrofluorimetric analysis; assay type: functional, cell-based; conditions: dose microM 10-30
# Procedure, shortened: (§7)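 Cells were treated at 10, 20 and 30 μM and stained with MitoSOX Red. Red fluorescence from oxidized product was imaged and its intensity measured spectroscopically. Mean of three experiments ±SD.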
# MDA-MB-468 [15] = assay: Induction of apoptosis in human MDA-MB-468 cells assessed as decrease in Bcl2 expression at 10 to 30 uM by Western blot analysis; assay type: functional, cell-based; conditions: dose microM 10-30; procedure, shortened: as §1
# WI-38 [16] = assay: Induction of ROS generation in human WI-38 cells assessed as increase in fluorescence intensity at 10 to 30 uM after 12 hrs by DCFDA staining based microscopy analysis; assay type: cell-based; conditions: wi-38, 12 h, dose 10-30 µM; procedure, shortened: as §5
# MDA-MB-468 [17] = assay: Induction of DNA damage in human MDA-MB-468 cells assessed as tail length at 20 uM measured after 24 hrs by comet assay; assay type: functional
# Procedure, shortened: (§8)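 Cells given 0, 10, 20 and 30 μM; DNA strand breaks were assessed by single-cell gel electrophoresis (comet assay). Fragmented DNA migrates toward the anode, and tail length was measured against untreated cells.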
# MCF7 [18] = assay: Induction of ROS generation in human MCF7 cells assessed as increase in fluorescence intensity at 10 to 30 uM after 12 hrs in presence of ROS scavenger NAC by DCFDA staining based microscopy analysis; assay type: functional, cell-based; conditions: dose microM 10-30, time 12.0 hrs
# Procedure, shortened: (§9)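 Cells were pre-treated with 10 mM N-acetyl cysteine (ROS scavenger), then given 10, 20 or 30 μM for 12 h. They were stained with 100 μM DCFDA for 30 min and read by fluorescence microscopy and spectrophotometric intensity. Three experiments, mean ±SD.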
# MCF7 [19] = assay: Induction of ROS generation in human MCF7 cells assessed as increase in fluorescence intensity after 12 hrs by DCFDA staining based microscopy analysis; assay type: functional, cell-based; conditions: dose microM 10-30, time 12.0 hrs; procedure, shortened: as §5
# MDA-MB-468 [20] = assay: Induction of apoptosis in human MDA-MB-468 cells assessed as increase in p53 expression at 10 to 30 uM by Western blot analysis; assay type: functional, cell-based; conditions: dose microM 10-30; procedure, shortened: as §1
# MDA-MB-468 [21] = assay: Induction of apoptosis in human MDA-MB-468 cells assessed as increase in BAX/Bcl2 expression ratio at 10 to 30 uM by Western blot analysis; assay type: functional, cell-based; conditions: dose microM 10-30; procedure, shortened: as §1
# MDA-MB-468 [22] = assay: Induction of apoptosis in human MDA-MB-468 cells at 30 uM measured after 24 hrs by annexinV-FITC/propidium iodide staining based flow cytometry analysis relative to control; assay type: functional; procedure, shortened: as §3
# WI-38 [23] = assay: Induction of mitochondrial membrane potential loss in human WI-38 cells at 10 to 30 uM by JC-1 staining based analysis; assay type: cell-based; conditions: wi-38, 30 µM, dose 10-30 µM; procedure, shortened: as §2
# MDA-MB-231 = assay: Antiproliferative activity against human MDA-MB-231 cells assessed as inhibition of cell proliferation by MTT assay; assay type: functional; conditions: read-out: LD50 (the source's name); procedure, shortened: as §4
# [24] = Selectivity index, ratio of LD50 for human WI-38 cells to LD50 for human MCF7 cells assessed as inhibition of cell proliferation by MTT assay; assay type: toxicity; conditions: WI-38 cells and MCF7 cells, read-out: Selectivity Index; procedure, shortened: as §6
# MDA-MB-468 [25] = assay: Induction of apoptosis in human MDA-MB-468 cells assessed as activation of caspase-3 cleavage at 10 to 30 uM by Western blot analysis; assay type: functional, cell-based; conditions: dose microM 10-30; procedure, shortened: as §1
# MDA-MB-468 [26] = assay: Induction of mitochondrial membrane potential loss in human MDA-MB-468 cells by JC-1 staining based analysis; assay type: functional, cell-based; conditions: dose microM 10-30; procedure, shortened: as §2
# MDA-MB-468 [27] = assay: Induction of ROS generation in human MDA-MB-468 cells assessed as increase in fluorescence intensity at 10 to 30 uM after 12 hrs in presence of ROS scavenger NAC by DCFDA staining based microscopy analysis; assay type: functional, cell-based; conditions: dose microM 10-30, time 12.0 hrs; procedure, shortened: as §9
# MCF7 [28] = assay: Induction of apoptosis in human MCF7 cells at 30 uM measured after 24 hrs by annexinV-FITC/propidium iodide staining based flow cytometry analysis relative to control; assay type: functional; procedure, shortened: as §3
# MCF7 [29] = assay: Induction of mitochondrial membrane potential loss in human MCF7 cells by JC-1 staining based analysis; assay type: functional, cell-based; conditions: dose microM 10-30; procedure, shortened: as §2
# MDA-MB-468 [30] = assay: Induction of DNA damage in human MDA-MB-468 cells assessed as tail length at 30 uM measured after 24 hrs by comet assay; assay type: functional; procedure, shortened: as §8
# MDA-MB-468 [31] = assay: Antiproliferative activity against human MDA-MB-468 cells assessed as inhibition of cell proliferation by MTT assay; assay type: functional; conditions: read-out: LD50 (the source's name); procedure, shortened: as §4
# MCF7 [32] = assay: Induction of mitochondrial ROS production in human MCF7 cells at 10 to 30 uM by MitoSox red dye based spectrofluorimetric analysis; assay type: functional, cell-based; conditions: dose microM 10-30; procedure, shortened: as §7
# MDA-MB-468 [33] = assay: Induction of mitochondrial membrane potential loss in human MDA-MB-468 cells at 10 to 30 uM by JC-1 staining based analysis; assay type: functional, cell-based; conditions: dose microM 10-30, TDE = time-dependent effect; procedure, shortened: as §2
# 4T1 = assay: Antiproliferative activity against mouse 4T1 cells assessed as inhibition of cell proliferation by MTT assay; assay type: functional; conditions: read-out: LD50 (the source's name); procedure, shortened: as §4
smiles,measurement,setting,value
Cc1ccc(C(=O)[C@@H]2Cc3c(ccc4ccccc34)O2)cc1,Activity,MDA-MB-468 [1],Active
same,Activity,MCF7 [2],Tde
same,Activity,WI-38 [3],Non-Toxic
same,CC50,[4],58 µM
same,Activity,MDA-MB-468 [5],Dose-dependent effect
same,Activity,WI-38 [6],Non-Toxic
same,selectivity ratio,[7],3.05
same,Activity,MDA-MB-468 [8],Dose-dependent effect
same,Activity,MDA-MB-468 [9],inactive
same,CC50,MCF7 [10],17 µM
same,Selectivity Index,[11],2.76
same,selectivity ratio,[12],3.87
same,Activity,MCF7 [13],Dose-dependent effect
same,Activity,MDA-MB-468 [14],Active
same,Activity,MDA-MB-468 [15],Active
same,Activity,WI-38 [16],Non-Toxic
same,Activity,MDA-MB-468 [17],32 µm
same,Activity,MCF7 [18],inactive
same,Activity,MCF7 [19],Dose-dependent effect
same,Activity,MDA-MB-468 [20],Active
same,Activity,MDA-MB-468 [21],Active
same,Activity,MDA-MB-468 [22],69%
same,Activity,WI-38 [23],Non-Toxic
same,CC50,MDA-MB-231,19 µM
same,selectivity ratio,[24],3.41
same,Activity,MDA-MB-468 [25],Active
same,Activity,MDA-MB-468 [26],Dose-dependent effect
same,Activity,MDA-MB-468 [27],inactive
same,Activity,MCF7 [28],61%
same,Activity,MCF7 [29],Dose-dependent effect
same,Activity,MDA-MB-468 [30],63 µm
same,CC50,MDA-MB-468 [31],15 µM
same,Activity,MCF7 [32],Active
same,Activity,MDA-MB-468 [33],Tde
same,CC50,4T1,21 µM
O=C(c1ccccc1)[C@H]1Oc2ccc3cc(Br)ccc3c2[C@@H]1c1ccccc1,CC50,[4],52 µM
same,selectivity ratio,[7],2.36
same,CC50,MCF7 [10],19 µM
same,Selectivity Index,[11],2.16
same,selectivity ratio,[12],2.89
same,CC50,MDA-MB-231,22 µM
same,selectivity ratio,[24],2.74
same,CC50,MDA-MB-468 [31],18 µM
same,CC50,4T1,24 µM
O=C(c1ccc(Br)cc1)[C@@H]1Cc2c(ccc3ccccc23)O1,CC50,[4],56 µM
same,selectivity ratio,[7],2.43
same,CC50,MCF7 [10],21 µM
same,Selectivity Index,[11],2.24
same,selectivity ratio,[12],3.11
same,CC50,MDA-MB-231,23 µM
same,selectivity ratio,[24],2.66
same,CC50,MDA-MB-468 [31],18 µM
same,CC50,4T1,25 µM
